{"source": "ChEMBL document CHEMBL2413074", "about": "“Structure-based drug design using GPCR homology modeling: toward the discovery of novel selective CysLT2 antagonists” (Eur J Med Chem, 2013)", "format_in_all_cases": "functional, cell-based", "key": {"[1]": {"molecular_target": "T1, Cysteinyl leukotriene receptor 2 (Homo sapiens) (UniProt Q9NS75)", "T1 sequence (whole entry)": "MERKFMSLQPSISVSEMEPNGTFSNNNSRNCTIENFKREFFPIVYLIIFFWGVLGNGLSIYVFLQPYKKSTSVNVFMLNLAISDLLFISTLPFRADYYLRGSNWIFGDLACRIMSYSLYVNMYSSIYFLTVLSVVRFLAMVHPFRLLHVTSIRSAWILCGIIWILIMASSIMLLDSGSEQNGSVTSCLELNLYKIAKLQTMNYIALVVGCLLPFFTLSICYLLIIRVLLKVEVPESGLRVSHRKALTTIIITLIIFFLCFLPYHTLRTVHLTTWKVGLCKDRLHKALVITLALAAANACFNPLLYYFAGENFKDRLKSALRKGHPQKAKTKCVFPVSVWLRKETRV", "assay": "Antagonist activity at human recombinant CysLT2 receptor expressed in human HEK293 cells assessed as reduction in LTD4-induced cytosolic free Ca2+ level at 1 uM after 30 mins by fluorescence assay relative to control", "outline": "(§1)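 HEK293 cells stably transfected with pcDNA3.1(+)-hCysLT2 were grown at 37 °C in 5% CO2 and plated. After 24 h they were preincubated for 30 min in BSS with or without test compound. Cells were then stimulated with LTD4, with ATP as a positive stimulus. The response was taken as peak minus basal and expressed as % of BSS-only control.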"}, "[2]": {"molecular_target": "T2, Cysteinyl leukotriene receptor 1 (Homo sapiens) (UniProt Q9Y271)", "T2 sequence (whole entry)": "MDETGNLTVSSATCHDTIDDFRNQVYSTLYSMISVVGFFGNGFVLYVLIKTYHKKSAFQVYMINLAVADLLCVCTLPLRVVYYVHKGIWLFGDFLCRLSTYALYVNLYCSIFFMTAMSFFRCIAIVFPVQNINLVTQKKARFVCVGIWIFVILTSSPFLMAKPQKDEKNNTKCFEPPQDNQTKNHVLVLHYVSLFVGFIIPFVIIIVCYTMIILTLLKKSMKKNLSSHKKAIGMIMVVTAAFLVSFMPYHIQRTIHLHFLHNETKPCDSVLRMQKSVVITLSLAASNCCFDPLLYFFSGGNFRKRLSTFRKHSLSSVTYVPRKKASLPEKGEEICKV", "assay": "Antagonist activity at CysLT1 receptor (unknown origin) expressed in human dU937 cells assessed as reduction in LTD4-induced cytosolic free Ca2+ level at 1 uM after 30 mins by fluorescence assay relative to control"}, "[3]": {"molecular_target": "T3, Cysteinyl leukotriene receptor 2 (Homo sapiens, UniProt Q9NS75)", "T3 sequence (Q9NS75 whole entry)": "T1 sequence (whole entry)", "assay": "(§2) Antagonist activity at human recombinant CysLT2 receptor expressed in human HEK293 cells assessed as reduction in LTD4-induced cytosolic free Ca2+ level after 30 mins by fluorescence assay relative to control", "outline": "as §1, with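 “stimulus. [Ca2+]i fluorescence was read at 37 °C (ex 485/em 525 nm).” for “stimulus.”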"}, "[4]": {"molecular_target": "T1, Cysteinyl leukotriene receptor 2 (Homo sapiens)", "assay": "as §2", "outline": "as §1, with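 “stimulus. [Ca2+]i fluorescence was read at 37 °C (ex 485/em 525 nm).” for “stimulus.”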"}}}
{"smiles": "N#CCOc1cc(C(=O)O)ccc1C(=O)/C=C/c1ccc(OCCCCOc2ccc(Cl)cc2)cc1", "values": [{"measurement": "inhibition", "setting": "[1]", "value": 10.4, "unit": "%"}]}
{"smiles": "CCCCCCCCCCCCOc1ccc(/C=C/C(=O)c2ccc(C(=O)O)cc2OCC(=O)O)cc1", "values": [{"measurement": "inhibition", "setting": "[2]", "value": 10.6, "unit": "%"}]}
{"smiles": "CCCCCCCCCCCCOc1ccc(/C=C/C(=O)c2cc(C(=O)O)ccc2OCC(=O)O)cc1", "values": [{"measurement": "inhibition", "setting": "[2]", "value": 35.7, "unit": "%"}]}
{"smiles": "CCCCCCCCCCCCOc1cccc(/C=C/C(=O)c2cc(C(=O)O)ccc2OCC(=O)O)c1", "values": [{"measurement": "inhibition", "setting": "[1]", "value": 70.5, "unit": "%"}, {"measurement": "inhibition", "setting": "[2]", "value": 4.8, "unit": "%"}, {"measurement": "IC50", "setting": "[3]", "value": 0.25, "unit": "µM"}, {"measurement": "Activity", "setting": "[4]", "value": "Dose-dependent effect"}, {"measurement": "Imax", "setting": "[4]", "value": 80.5, "unit": "%"}]}
{"smiles": "O=C(O)COc1ccc(C(=O)O)cc1C(=O)/C=C/c1ccc(OCCCCOc2ccc(Cl)cc2)cc1", "values": [{"measurement": "inhibition", "setting": "[1]", "value": 44, "unit": "%"}, {"measurement": "inhibition", "setting": "[2]", "value": 7, "unit": "%"}, {"measurement": "IC50", "setting": "[3]", "value": 7.5, "unit": "µM"}, {"measurement": "Activity", "setting": "[4]", "value": "Dose-dependent effect"}, {"measurement": "Imax", "setting": "[4]", "value": 72.8, "unit": "%"}]}
{"smiles": "CCCCCCCCOc1ccc(/C=C/C(=O)c2ccc(C(=O)O)cc2OCC(=O)O)cc1", "values": [{"measurement": "inhibition", "setting": "[2]", "value": 8.6, "unit": "%"}]}
